Assays:
[1] = The compound was tested for toxicity using human neuroblastoma SY5Y cells; assay type: cell-based
Method in brief: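 Cytotoxicity was assessed in cultured human neuroblastoma SY5Y cells, alongside rat cerebellar granule neurons.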

[2] = Binding towards monkey plasma protein at 10 uM; assay type: ADME, cell-free; settings: cercopithecidae
Method in brief: (§1)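 Test compound incubated at 10 or 100 μM with plasma from mouse, rat, monkey, dog and human. The filtrate was analysed, and binding was expressed as percent bound at each concentration.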

[3] = Binding towards monkey plasma protein at 100 uM; assay type: ADME, cell-free; settings: cercopithecidae; method in brief: as §1
[4] = Binding towards human plasma protein at 10 uM; assay type: ADME, cell-free; method in brief: as §1
[5] = Binding towards human plasma protein at 100 uM; assay type: ADME, cell-free; method in brief: as §1
Canis familiaris [6] = organism: Canis familiaris; assay: Plasma protein binding towards dog plasma at 10 uM; assay type: ADME, Canis lupus familiaris; method in brief: as §1
Mus musculus [7] = organism: Mus musculus; assay: Binding towards mouse plasma protein at 100 uM; assay type: ADME; method in brief: as §1
Rattus norvegicus [8] = organism: Rattus norvegicus; assay: Binding towards rat plasma protein at 10 uM; assay type: ADME; method in brief: as §1
Rattus norvegicus [9] = organism: Rattus norvegicus; assay: Binding towards rat plasma protein at 100 uM; assay type: ADME; method in brief: as §1
Cytochrome P450 2C19 = Cytochrome P450 2C19 (Homo sapiens, UniProt P33261); assay: Inhibition of Cytochrome P450 2C19; assay type: ADME
Sequence of Cytochrome P450 2C19 (P33261 whole entry): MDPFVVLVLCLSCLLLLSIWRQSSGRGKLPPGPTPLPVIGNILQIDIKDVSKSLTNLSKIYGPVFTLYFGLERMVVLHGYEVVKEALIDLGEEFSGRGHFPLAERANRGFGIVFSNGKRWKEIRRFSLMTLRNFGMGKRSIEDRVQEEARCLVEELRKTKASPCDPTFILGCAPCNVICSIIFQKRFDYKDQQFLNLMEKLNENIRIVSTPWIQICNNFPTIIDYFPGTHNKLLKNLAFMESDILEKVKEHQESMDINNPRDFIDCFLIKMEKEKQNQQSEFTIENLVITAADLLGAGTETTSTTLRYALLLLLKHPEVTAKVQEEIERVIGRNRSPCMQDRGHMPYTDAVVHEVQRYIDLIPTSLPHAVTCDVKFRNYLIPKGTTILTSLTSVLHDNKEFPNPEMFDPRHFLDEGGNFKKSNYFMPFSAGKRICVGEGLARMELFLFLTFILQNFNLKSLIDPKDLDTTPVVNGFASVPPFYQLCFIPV

Cathepsin B = Cathepsin B (Homo sapiens, UniProt P07858); assay: Inhibitory activity against Cathepsin B
Cytochrome P450 2C9 = Cytochrome P450 2C9 (Homo sapiens, UniProt P11712); assay: Inhibition of Cytochrome P450 2C9; assay type: ADME
Sequence of Cytochrome P450 2C9 (P11712 whole entry): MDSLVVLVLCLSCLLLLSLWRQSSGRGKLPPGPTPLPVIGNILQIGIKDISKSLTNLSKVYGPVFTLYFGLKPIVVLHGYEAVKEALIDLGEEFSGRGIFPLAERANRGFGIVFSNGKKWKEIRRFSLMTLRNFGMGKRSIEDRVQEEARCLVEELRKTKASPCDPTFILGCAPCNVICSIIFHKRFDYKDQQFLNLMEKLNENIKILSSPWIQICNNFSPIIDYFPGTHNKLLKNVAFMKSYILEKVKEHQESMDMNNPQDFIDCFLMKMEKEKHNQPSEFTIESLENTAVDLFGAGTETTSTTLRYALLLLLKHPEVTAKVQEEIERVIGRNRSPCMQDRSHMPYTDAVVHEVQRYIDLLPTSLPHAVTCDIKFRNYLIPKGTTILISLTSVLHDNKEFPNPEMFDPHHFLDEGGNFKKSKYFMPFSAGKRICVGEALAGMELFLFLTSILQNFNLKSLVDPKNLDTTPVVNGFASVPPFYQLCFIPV

Coagulation factor X = Coagulation factor X (Homo sapiens, UniProt P00742); assay: Inhibitory activity against Coagulation factor X
Sequence of Coagulation factor X (P00742 41-179 limits assumed): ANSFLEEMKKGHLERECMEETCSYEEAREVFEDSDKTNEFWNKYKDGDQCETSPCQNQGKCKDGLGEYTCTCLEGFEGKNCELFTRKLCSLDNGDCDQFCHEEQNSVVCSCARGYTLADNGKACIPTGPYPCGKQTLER
Sequence of Coagulation factor X (P00742 235-488 limits assumed): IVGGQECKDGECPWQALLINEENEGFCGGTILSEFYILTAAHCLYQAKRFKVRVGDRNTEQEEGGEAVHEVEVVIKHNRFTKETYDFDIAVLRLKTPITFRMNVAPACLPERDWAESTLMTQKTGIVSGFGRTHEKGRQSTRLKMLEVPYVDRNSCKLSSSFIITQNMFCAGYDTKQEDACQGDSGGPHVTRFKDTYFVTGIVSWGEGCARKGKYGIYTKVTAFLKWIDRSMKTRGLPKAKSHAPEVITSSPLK

Coagulation factor VII = molecular target: T1, Coagulation factor VII (Homo sapiens, UniProt P08709); assay: Inhibitory activity against coagulation factor VII
T1 sequence (P08709 whole entry): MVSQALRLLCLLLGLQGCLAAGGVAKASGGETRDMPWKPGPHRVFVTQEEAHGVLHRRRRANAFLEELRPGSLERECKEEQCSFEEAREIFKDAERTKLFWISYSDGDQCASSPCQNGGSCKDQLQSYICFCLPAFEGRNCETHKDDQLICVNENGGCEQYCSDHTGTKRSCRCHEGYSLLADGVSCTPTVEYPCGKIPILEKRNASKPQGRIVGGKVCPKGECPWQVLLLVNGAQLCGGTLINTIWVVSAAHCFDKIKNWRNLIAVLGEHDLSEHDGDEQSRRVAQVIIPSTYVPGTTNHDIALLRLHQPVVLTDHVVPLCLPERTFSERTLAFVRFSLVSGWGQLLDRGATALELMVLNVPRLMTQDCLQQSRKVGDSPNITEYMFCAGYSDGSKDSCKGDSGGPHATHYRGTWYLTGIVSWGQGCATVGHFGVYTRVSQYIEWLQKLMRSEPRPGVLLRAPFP

Chymotrypsinogen A = Chymotrypsinogen A (Bos taurus, UniProt P00766); assay: Inhibitory activity against Chymotrypsinogen
Cytochrome P450 3A4 [10] = molecular target: T2, Cytochrome P450 3A4 (Homo sapiens, UniProt P08684); assay: Inhibition of Cytochrome P450 3A4 as BFC substrate; assay type: ADME
T2 sequence (P08684 whole entry): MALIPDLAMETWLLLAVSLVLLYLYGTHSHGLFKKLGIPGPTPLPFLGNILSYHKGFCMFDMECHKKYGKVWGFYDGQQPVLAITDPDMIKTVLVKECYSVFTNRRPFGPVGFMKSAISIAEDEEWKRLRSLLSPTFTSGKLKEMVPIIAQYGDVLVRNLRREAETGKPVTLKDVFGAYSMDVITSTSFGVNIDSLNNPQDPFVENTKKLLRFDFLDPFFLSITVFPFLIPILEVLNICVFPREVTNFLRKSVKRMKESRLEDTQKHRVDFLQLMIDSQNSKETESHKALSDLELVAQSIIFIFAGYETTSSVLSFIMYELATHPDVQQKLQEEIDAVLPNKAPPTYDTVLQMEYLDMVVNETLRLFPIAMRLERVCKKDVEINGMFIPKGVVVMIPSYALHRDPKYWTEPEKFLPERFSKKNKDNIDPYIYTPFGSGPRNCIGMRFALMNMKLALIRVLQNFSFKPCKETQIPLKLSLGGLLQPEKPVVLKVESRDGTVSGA

Cytochrome P450 3A4 [11] = molecular target: T2, Cytochrome P450 3A4; assay: Inhibition of Cytochrome P450 3A4 as BQ substrate; assay type: ADME
Cytochrome P450 2D6 = Cytochrome P450 2D6 (Homo sapiens, UniProt P10635); assay: Inhibition of Cytochrome P450 2D6; assay type: ADME
Sequence of Cytochrome P450 2D6 (P10635 whole entry): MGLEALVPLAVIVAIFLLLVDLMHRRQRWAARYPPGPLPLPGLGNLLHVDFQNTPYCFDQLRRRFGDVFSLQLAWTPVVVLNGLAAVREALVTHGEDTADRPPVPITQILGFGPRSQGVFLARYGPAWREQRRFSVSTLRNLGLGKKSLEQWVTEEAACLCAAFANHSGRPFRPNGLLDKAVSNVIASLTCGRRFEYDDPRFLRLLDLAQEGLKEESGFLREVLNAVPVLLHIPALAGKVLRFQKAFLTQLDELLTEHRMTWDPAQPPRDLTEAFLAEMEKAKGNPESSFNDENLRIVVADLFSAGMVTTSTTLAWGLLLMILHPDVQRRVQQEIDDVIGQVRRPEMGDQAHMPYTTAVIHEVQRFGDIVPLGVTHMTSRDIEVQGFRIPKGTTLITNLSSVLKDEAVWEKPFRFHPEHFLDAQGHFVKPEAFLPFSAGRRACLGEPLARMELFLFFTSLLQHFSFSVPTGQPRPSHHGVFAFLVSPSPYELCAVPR

Caspase-1 = molecular target: T3, Caspase-1 (Homo sapiens, UniProt P29466); assay: Inhibitory activity against interleukin 1-beta converting enzyme (IL-1 beta converting enzyme)
T3 sequence (P29466 whole entry): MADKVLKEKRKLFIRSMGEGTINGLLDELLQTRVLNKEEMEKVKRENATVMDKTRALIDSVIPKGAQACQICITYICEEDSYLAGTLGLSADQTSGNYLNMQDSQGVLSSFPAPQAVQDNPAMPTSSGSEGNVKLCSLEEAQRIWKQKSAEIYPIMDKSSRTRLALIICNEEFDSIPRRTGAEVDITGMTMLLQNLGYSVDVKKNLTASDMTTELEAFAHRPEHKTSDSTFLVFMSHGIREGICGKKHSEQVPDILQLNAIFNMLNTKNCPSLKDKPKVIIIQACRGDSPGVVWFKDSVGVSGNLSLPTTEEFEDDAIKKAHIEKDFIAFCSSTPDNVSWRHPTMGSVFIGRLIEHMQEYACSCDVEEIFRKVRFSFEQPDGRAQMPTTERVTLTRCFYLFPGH

Proteasome = assay: Inhibitory activity against proteasome; assay type: subcellular
Serine protease 1 = Serine protease 1 (Homo sapiens, UniProt P07477); assay: Inhibitory activity against trypsin
Sequence of Serine protease 1 (P07477 whole entry): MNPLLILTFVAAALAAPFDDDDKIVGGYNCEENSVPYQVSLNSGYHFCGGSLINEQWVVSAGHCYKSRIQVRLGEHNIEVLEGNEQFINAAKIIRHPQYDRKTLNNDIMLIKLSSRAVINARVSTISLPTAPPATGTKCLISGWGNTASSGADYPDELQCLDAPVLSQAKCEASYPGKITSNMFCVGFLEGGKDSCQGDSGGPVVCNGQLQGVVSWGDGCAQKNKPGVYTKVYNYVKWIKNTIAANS

Prothrombin = Prothrombin (Homo sapiens, UniProt P00734); assay: Inhibitory activity against thrombin
Canis familiaris [12] = organism: Canis familiaris; assay: Plasma protein binding towards dog plasma at 100 uM; assay type: ADME, Canis lupus familiaris; method in brief: as §1
Mus musculus [13] = organism: Mus musculus; assay: Binding towards mouse plasma protein at 10 uM; assay type: ADME; method in brief: as §1

CC(C)C[C@H](C=O)NC(=O)[C@@H](NS(=O)(=O)c1ccc2ccccc2c1)C(C)C
CC50 ([1]; read-out: LD50 (the source's name)): 9.8 µM

CC(C)C[C@H](C=O)NC(=O)[C@@H](NS(=O)(=O)c1ccc(F)cc1)C(C)C
Binding [2]: 95.1%
Binding [3]: 90.5%
Binding [4]: 95.4%
Binding [5]: 91.6%
Binding (Canis familiaris [6]): 75.8%
Binding (Mus musculus [7]): 90.2%
Binding (Rattus norvegicus [8]): 89.9%
Binding (Rattus norvegicus [9]): 85.4%
IC50 (Cytochrome P450 2C19): 177 µM
IC50 (Cathepsin B): 0.015 µM
IC50 (Cytochrome P450 2C9): 492 µM
IC50 (Coagulation factor X): > 60 µM
IC50 (Coagulation factor VII): > 100 µM
IC50 (Chymotrypsinogen A): > 200 µM
IC50 (Cytochrome P450 3A4 [10]): 81 µM
IC50 (Cytochrome P450 3A4 [11]): 531 µM
IC50 (Cytochrome P450 2D6): 291 µM
IC50 (Caspase-1): > 100 µM
CC50 [1]: > 1000 µM
IC50 (Proteasome): > 200 µM
IC50 (Serine protease 1): > 100 µM
IC50 (Prothrombin): > 100 µM
Binding (Canis familiaris [12]): 66.8%
Binding (Mus musculus [13]): 89.9%

From ChEMBL document CHEMBL1145779, “Structure-activity relationship study and drug profile of N-(4-fluorophenylsulfonyl)-L-valyl-L-leucinal (SJA6017) as a potent calpain inhibitor” (J Med Chem, 2003)
